A word on the MIC: it is the least concentration at which growth counts as inhibited. In general, IC50 refers to the concentration needed to halve the response being measured. A word on the inhibition: it is the change of the read-out against control, counted positive when it falls.

In brackets after ≈: the same amount, converted by molar mass.

Data on six compounds can be found in ChEMBL document CHEMBL3352384, “Synthesis and biological activity of new salicylanilide N,N-disubstituted carbamates and thiocarbamates” (Bioorg Med Chem, 2014).

Series [1] relates to Mycobacterium tuberculosis. Put plainly: Antimycobacterial activity against Mycobacterium tuberculosis H37Rv 331/88 assessed as complete growth inhibition after 14 days. It is filed as functional. The following applies: H37Rv 331/88, 336 h. Summed up: (§1)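 M. tuberculosis 331/88 (H37Rv) inoculum diluted 10-3, M. avium 330/88 diluted 10-5. MIC is the lowest concentration giving complete growth inhibition. Isoniazid and p-aminosalicylic acid as references. Quadruplicate, repeated twice.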

Series [2] deals with HepG2. Briefly: Cytotoxicity against human HepG2 cells assessed as reduction in cell viability after 24 hrs by MTS assay. Conditions: HepG2, 24 h. It is filed as cell-based. The procedure, abridged:
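HepG2 hepatocellular carcinoma cells (passage 3–4) were grown in Eagle's MEM with 10% FBS, 1% L-glutamine and non-essential amino acids. Compounds were added from DMSO at eight concentrations in triplicate, with 10% DMSO as the 0% viability control. Viability was read by tetrazolium salt reduction (CellTiter 96 AQueous One). IC50 is the concentration reducing viability to 50% of control.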

A short description of series [3]: Inhibition of Mycobacterium tuberculosis H37Rv isocitrate lyase assessed as glyoxylate phenyl hydrazone formation at 10 uM.
Series [4] concerns Mycobacterium kansasii. Put plainly: Antimycobacterial activity against Mycobacterium kansasii 235/80 assessed as complete growth inhibition after 7 days. Conditions: 235/80, 168 h. In kind it is functional. The procedure, abridged: (§2)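 Dilutions of M. kansasii inoculum were 10-4 for strain 235/80 and 10-5 for clinical isolate 6509/96. MIC was the lowest concentration giving complete growth inhibition, run in quadruplicate and repeated twice.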

Series [5] in a line: Selectivity index, ratio of IC50 for human HepG2 cells to MIC for Trichophyton mentagrophytes 445.
The test system of series [6] is Mycobacterium avium. Briefly: Antimycobacterial activity against Isoniazid, rifampicin, ofloxacin and ethambutol-resistant Mycobacterium avium 330/88 assessed as complete growth inhibition after 21 days. In kind it is functional. The following applies: 330/88, 504 h. The procedure, abridged: as §1
Series [7] in a line: Selectivity index, ratio of IC50 for human HepG2 cells to MIC for atypical mycobacteria. Summed up: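 Selectivity index = HepG2 IC50 / MIC. HepG2 cells (passage 3–4) grown in Eagle's MEM with 10% FBS, L-glutamine and non-essential amino acids. Compounds added from DMSO, eight concentrations in triplicate, tetrazolium-reduction colorimetric read-out. IC50 is the concentration reducing viability to 50% of control; 10% DMSO as 0% viability.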

The subject of series [8] is Mycobacterium kansasii. Briefly: Antimycobacterial activity against clinical isolate Mycobacterium kansasii 6509/96 assessed as complete growth inhibition after 7 days. Conditions: 6509/96, 168 h. In kind it is functional. Summed up: as §2
Series [9] deals with Mycobacterium kansasii. Put plainly: Antimycobacterial activity against Mycobacterium kansasii 235/80 assessed as complete growth inhibition after 14 days. It is filed as functional. Conditions: 235/80, 336 h. The procedure, abridged:
as §2

Series [10] concerns Mycobacterium kansasii. Put plainly: Antimycobacterial activity against clinical isolate Mycobacterium kansasii 6509/96 assessed as complete growth inhibition after 14 days. In kind it is functional. The following applies: 6509/96, 336 h. Summed up: as §2
A short description of series [11]: Selectivity index, ratio of IC50 for human HepG2 cells to MIC for Mycobacterium tuberculosis H37Rv. Conditions: read-out: Selectivity Index. It is filed as toxicity, cell-based. Summed up:
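Selectivity index = HepG2 IC50 / MIC. HepG2 cells (passage 3–4) grown in Eagle's MEM with 10% FBS, L-glutamine and non-essential amino acids. Compounds added from DMSO, eight concentrations in triplicate, tetrazolium-reduction colorimetric read-out.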

Series [12] concerns Mycobacterium tuberculosis. Put plainly: Antimycobacterial activity against Mycobacterium tuberculosis H37Rv 331/88 assessed as complete growth inhibition after 21 days. It is filed as functional. Conditions: H37Rv 331/88, 504 h. The procedure, abridged:
as §1

Series [13] deals with Mycobacterium kansasii. Briefly: Antimycobacterial activity against clinical isolate Mycobacterium kansasii 6509/96 assessed as complete growth inhibition after 21 days. In kind it is functional. Conditions: 6509/96, 504 h. Summed up: as §2
For series [14], the system named is Mycobacterium kansasii. Briefly: Antimycobacterial activity against Mycobacterium kansasii 235/80 assessed as complete growth inhibition after 21 days. It is filed as functional. The following applies: 235/80, 504 h. Summed up: as §2
Series [15] relates to Mycobacterium avium. Briefly: Antimycobacterial activity against Isoniazid, rifampicin, ofloxacin and ethambutol-resistant Mycobacterium avium 330/88 assessed as complete growth inhibition after 14 days. Conditions: 330/88, 336 h. It is filed as functional. The procedure, abridged: as §1
Series [16] has as its system Trichophyton mentagrophytes. Put plainly: Antimicrobial activity against Trichophyton mentagrophytes 445 after 72 hrs by microdilution method. It is filed as functional. The following applies: Trichophyton mentagrophytes, 445, 72 h. Summed up: (§3)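 Broth microdilution in RPMI 1640 with glutamine, with fluconazole and amphotericin B as references. For filamentous fungi, MIC is expressed as the IC50, i.e. the concentration giving 50% growth reduction versus control. Each determination was done twice.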
A general note: In broth dilution the organism is exposed to a series of concentrations in liquid medium.

The test system of series [17] is Trichophyton mentagrophytes. Put plainly: Antimicrobial activity against Trichophyton mentagrophytes 445 after 120 hrs by microdilution method. In kind it is functional. The following applies: Trichophyton mentagrophytes, 445, 120 h. The procedure, abridged: as §3

Regarding `O=C(Nc1ccc(Br)cc1)c1cc(Cl)ccc1O`, the MIC in series [1] came to 4 µM (≈ 1.31 µg/mL); in series [4] it was 4 µM (≈ 1.31 µg/mL); in series [6], 16 µM (≈ 5.23 µg/mL); in [8], 4 µM (≈ 1.31 µg/mL); in [9], 8 µM (≈ 2.61 µg/mL); in series [10] it was 8 µM (≈ 2.61 µg/mL). The minimum inhibitory concentration (MIC) in [12] was 4 µM (≈ 1.31 µg/mL); in series [13] it was 8 µM (≈ 2.61 µg/mL); in [14], 8 µM (≈ 2.61 µg/mL); in series [15], 8 µM (≈ 2.61 µg/mL). Further, the IC50 in series [2] amounted to 15.7 µM. Moreover, the inhibition in series [3] turned out to be 13%. Further, the results for the “Selectivity Index” value in series [5] and in [7] were 16 and 1, respectively. For the same compound, in series [11], the selectivity ratio was determined as 3.9.
Turning to `O=C(Nc1ccccc1)c1ccccc1OC(=O)N(c1ccccc1)c1ccccc1`, the MIC is 125 µM (≈ 51.1 µg/mL) in series [1]; 62.5 µM (≈ 25.5 µg/mL) in [4]; 62.5 µM (≈ 25.5 µg/mL) in [6]; 125 µM (≈ 51.1 µg/mL) in series [8]; 125 µM (≈ 51.1 µg/mL) in series [9]; 125 µM (≈ 51.1 µg/mL) in series [10]. Moreover, the MIC in series [12] was determined as 125 µM (≈ 51.1 µg/mL); in series [13], 125 µM (≈ 51.1 µg/mL); in series [14] it was 125 µM (≈ 51.1 µg/mL); in [15], 62.5 µM (≈ 25.5 µg/mL). In addition, the IC50 in [2] was determined as 211 µM. Further, in [3], the inhibition stood at 8%. Further, the “Selectivity Index” value in series [7] stood at 1.7. Further, the selectivity ratio in series [11] is 1.7.
Take `C[C@@H]1[C@H](O)[C@@H](C)/C=C/C=C/C=C/C=C/C=C/C=C/C=C/[C@H](O[C@@H]2O[C@H](C)[C@@H](O)[C@H](N)[C@@H]2O)C[C@@H]2O[C@](O)(C[C@@H](O)C[C@@H](O)[C@H](O)CC[C@@H](O)C[C@@H](O)CC(=O)O[C@H]1C)C[C@H](O)[C@H]2C(=O)O` [AMPHOTERICIN B]: the MIC in series [16] and in series [17] was 1.95 µM (≈ 1.8 µg/mL) throughout. Further, the IC50 in series [2] came out at 2.5 µM. In addition, in series [5], the “Selectivity Index” value is 1.3.
Consider `CN(C(=O)Oc1ccc(Cl)cc1C(=O)Nc1ccc(F)cc1)c1ccccc1`, for which the MIC in series [1] came to 32 µM (≈ 12.8 µg/mL); in series [4] it was 62.5 µM (≈ 24.9 µg/mL); in series [6] it was 250 µM (≈ 99.7 µg/mL); in [8] it was 62.5 µM (≈ 24.9 µg/mL); in [9], 125 µM (≈ 49.9 µg/mL); in series [10], 125 µM (≈ 49.9 µg/mL). Besides, the MIC in series [12] came out at 62.5 µM (≈ 24.9 µg/mL); in [13], 125 µM (≈ 49.9 µg/mL); in series [14], 125 µM (≈ 49.9 µg/mL); in series [15], 250 µM (≈ 99.7 µg/mL). The IC50 in series [2] worked out at 512 µM. In addition, the inhibition in [3] stood at 14%. In series [7], the “Selectivity Index” value is “<=8.2”. Moreover, the selectivity ratio in series [11] was determined as 8.2.
On to `CN(C(=O)Oc1ccc(Cl)cc1C(=O)Nc1ccc(Br)cc1)c1ccccc1`, for which the MIC in series [1] amounted to 32 µM (≈ 14.7 µg/mL); in series [4] it was 32 µM (≈ 14.7 µg/mL); in series [6] it was 250 µM (≈ 115 µg/mL); in series [8], 32 µM (≈ 14.7 µg/mL); in [9] it was 125 µM (≈ 57.5 µg/mL); in series [10], 62.5 µM (≈ 28.7 µg/mL). For the same compound, the MIC in series [12] came to 32 µM (≈ 14.7 µg/mL); in [13] it was 125 µM (≈ 57.5 µg/mL); in series [14], 125 µM (≈ 57.5 µg/mL); in series [15] it was 250 µM (≈ 115 µg/mL). Also, in series [2], the IC50 amounted to 945 µM. The inhibition in series [3] stood at 14%. Besides, the “Selectivity Index” value in series [7] is recorded as “<=29.5”. Moreover, in [11], the selectivity ratio worked out at 29.5.
Consider `O=C(Nc1ccccc1)c1ccccc1O` [SALICYLANILIDE], for which the MIC was determined as 32 µM (≈ 6.82 µg/mL) in series [1]; 125 µM (≈ 26.7 µg/mL) in [4]; 250 µM (≈ 53.3 µg/mL) in series [6]; 125 µM (≈ 26.7 µg/mL) in [8]; 250 µM (≈ 53.3 µg/mL) in [9]; 250 µM (≈ 53.3 µg/mL) in series [10]. The MIC in series [12] is 125 µM (≈ 26.7 µg/mL); in [13], 250 µM (≈ 53.3 µg/mL); in [14], 250 µM (≈ 53.3 µg/mL); in series [15], 125 µM (≈ 26.7 µg/mL). Also, the IC50 in [2] is 89.8 µM. For the same compound, the inhibition in series [3] was 9%. Also, in [7], the “Selectivity Index” value is 0.36. The selectivity ratio in series [11] is 0.7.
